Our source for the Latency time, Dose and Delta latency time values is ChEMBL document CHEMBL1133180 (2000).

For test [1], the species on record is Mus musculus. Kind of test: Latency time on 1st day of mouse passive-avoidance test. Also: test concentration or dose not given here. Format: functional. In short, it runs like this: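 Mouse light/dark step-through test with a pitfall floor: entering the dark room drops the mouse 40 cm into 10 °C water. Mice not entering within 60 s are excluded. Dosing is sc 20 min before training, in saline or DMSO/H2O vehicle.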

In test [2] the test system is Mus musculus. Kind of test: Minimal effective s.c. dose to reverse Scopolamine induced amnesia in mouse passive-avoidance test.
The species named for test [3] is Mus musculus. Kind of test: Latency time on 2nd (post-treatment) day of mouse passive-avoidance test. In kind it is functional. In short, it runs like this:
(§1)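 Mouse light/dark step-through test with a pitfall floor: entering the dark room drops the mouse 40 cm into 10 °C water. Latencies in s are taken at training and at retention 24 h later, capped at 120 s. Mice not entering within 60 s are excluded. Dosing is sc 20 min before training, in saline or DMSO/H2O vehicle.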

The species entered for test [4] is Mus musculus. Kind of test: Change in the latency time on day 1 to that of day 2. Format: functional. The gist of the method: as §1
Test [5] concerns Mus musculus. Kind of test: Minimal effective dose to reverse Scopolamine induced amnesia, when given ip in mouse passive avoidance test. Format: functional. In short, it runs like this:
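Mouse passive avoidance (light/dark box) with a pitfall floor: entering the dark room drops the mouse 40 cm into 10 °C water. Test drugs were given in a 1-to-10 dilution series 20 min before training. […] Retention was tested at 24 h, with a 120 s maximum. Mice not entering within 60 s at training were excluded. The read-out is the retention minus training latency (s).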

Test [6] concerns Mus musculus. Kind of test: Minimal effective dose to reverse Scopolamine induced amnesia, when given sc in mouse passive avoidance test; Dose limited by solubility problems. Format: functional.

SMILES strings stand for the structures.

`O=C1CC[C@@H]2CN(S(=O)(=O)c3ccc(F)cc3)CCN12`: the Latency time in the test listed under Mus musculus [1] is 19.7 s; in the test filed under Mus musculus [3], 104.4 s. In addition, the Dose in the test with Mus musculus [2] came out at 0.001 mg/kg. This molecule yielded a Delta latency time in the test filed under Mus musculus [4] of 93.8 s.
In the test on Mus musculus [2], `O=C1CC[C@@H]2CN(Cc3ccc(F)cc3)CCN12` had a Dose of over 10 mg/kg.
For the molecule `O=C(c1ccc(F)cc1)N1CCN2C(=O)CC[C@@H]2C1`, the Latency time in the test listed under Mus musculus [1] came to 11.7 s; in the test listed under Mus musculus [3], 88.9 s. In addition, the Dose in the test on Mus musculus [2] is 10 mg/kg. In addition, in the test listed under Mus musculus [4], the Delta latency time came to 77.2 s.
As for `Cc1ccc(C(=O)N2CCN3C(=O)CC[C@@H]3C2)cc1`, the Latency time in the test listed under Mus musculus [1] is 15.6 s; in the test filed under Mus musculus [3] it was 100.1 s. This molecule also showed a Dose with Mus musculus [2] of 1 mg/kg. In addition, the Delta latency time in the test listed under Mus musculus [4] turned out to be 84.5 s.
On the same counts, the results for `O=C1CC[C@@H]2CN(S(=O)(=O)c3ccc([N+](=O)[O-])cc3)CCN12` are 13.8 s, 89.2 s, 10 mg/kg and 75.4 s.
On the same counts, the results for `Cc1ccc(S(=O)(=O)N2CCN3C(=O)CC[C@@H]3C2)cc1` are 15.1 s, 95.6 s, 1 mg/kg and 80.5 s.
Consider `NC(=O)CN1CCCC1=O`, for which the Latency time in the test listed under Mus musculus [1] was 17.6 s; in the test listed under Mus musculus [3], 108.8 s. This molecule also returned a Dose with Mus musculus [5] of 30 mg/kg. This molecule returned a Delta latency time in the test listed under Mus musculus [4] of 91.2 s.
In the case of `COc1ccc(C(=O)N2CCN3C(=O)CC[C@@H]3C2)cc1`, the Dose in the test with Mus musculus [6] was over 1 mg/kg.
As to `O=C(c1ccc(Cl)cc1)N1CCN2C(=O)CC[C@@H]2C1`, the Latency time in the test filed under Mus musculus [1] was 18.3 s; in the test listed under Mus musculus [3], 103.7 s. Moreover, the Dose in the test on Mus musculus [2] worked out at 10 mg/kg. This molecule displayed a Delta latency time in the test filed under Mus musculus [4] of 85.4 s.
On the same counts, the results for `O=C(c1ccc([N+](=O)[O-])cc1)N1CCN2C(=O)CC[C@@H]2C1` are 18 s, 96.2 s, 10 mg/kg and 78.2 s.
As to `O=C1CC[C@@H]2CN(S(=O)(=O)c3ccc(Cl)cc3)CCN12`, in the test on Mus musculus [6], the Dose is over 0.1 mg/kg.
For `O=C1CC[C@@H]2CN(Cc3ccccc3)CCN12`, the Latency time is recorded as 14.2 s in the test listed under Mus musculus [1] and 77.4 s in the test filed under Mus musculus [3]. The same molecule displayed a Dose with Mus musculus [2] of 1 mg/kg. Besides, the Delta latency time in the test filed under Mus musculus [4] came to 63.2 s.
As for `COc1ccc(S(=O)(=O)N2CCN3C(=O)CC[C@@H]3C2)cc1`, the figures for the Latency time in the test filed under Mus musculus [1] and in the test listed under Mus musculus [3] were 14.8 s and 118.3 s, respectively. In addition, in the test with Mus musculus [2], the Dose turned out to be 0.1 mg/kg. Also, in the test filed under Mus musculus [4], the Delta latency time is listed as 103.5 s.
With `O=C1CC[C@@H]2CN(S(=O)(=O)c3ccccc3)CCN12`, the Dose with Mus musculus [6] was over 10 mg/kg.
For the molecule `O=C(c1ccccc1)N1CCN2C(=O)CC[C@@H]2C1`, the results for the Latency time in the test listed under Mus musculus [1] and in the test listed under Mus musculus [3] were 16.8 s and 102 s, respectively. Besides, the Dose in the test with Mus musculus [2] came to 1 mg/kg. In the test filed under Mus musculus [4], this molecule yielded a Delta latency time of 85.2 s.
Regarding `C[C@@H]1C[C@@H]2CN(C(=O)c3ccccc3)CCN2C1=O` (relative stereo), the figures for the Latency time in the test filed under Mus musculus [1] and in the test listed under Mus musculus [3] were 17.7 s and 83.5 s, respectively. The molecule also had a Dose in the test on Mus musculus [2] of 1 mg/kg. The same molecule returned a Delta latency time in the test listed under Mus musculus [4] of 65.8 s.
On the same counts, the results for `C[C@H]1C[C@@H]2CN(C(=O)c3ccccc3)CCN2C1=O` (relative stereo) are 14.3 s, 99.5 s, 1 mg/kg and 85.2 s.
On the same counts, the results for `C[C@H]1C[C@@H]2CN(C(=O)c3ccc(F)cc3)CCN2C1=O` (relative stereo) are 21.8 s, 107.4 s, 0.1 mg/kg and 85.6 s.
On the same counts, the results for `C[C@@H]1C[C@@H]2CN(S(=O)(=O)c3ccc(F)cc3)CCN2C1=O` (relative stereo) are 21.9 s, 118.4 s, 0.1 mg/kg and 96.5 s.
Regarding `C[C@H]1C[C@@H]2CN(S(=O)(=O)c3ccccc3)CCN2C1=O` (relative stereo), the Latency time in the test filed under Mus musculus [1] is recorded as 18.3 s; in the test filed under Mus musculus [3], 91.3 s. In the test on Mus musculus [2], this molecule had a Dose of 10 mg/kg. In addition, the Delta latency time in the test filed under Mus musculus [4] is 73 s.
On the same counts, the results for `C[C@H]1C[C@@H]2CN(S(=O)(=O)c3ccc(F)cc3)CCN2C1=O` (relative stereo) are 16.9 s, 94.9 s, 0.1 mg/kg and 78 s.
For the molecule `C[C@@H]1C[C@@H]2CN(S(=O)(=O)c3ccccc3)CCN2C1=O` (relative stereo), the results for the Latency time in the test filed under Mus musculus [1] and in the test listed under Mus musculus [3] were 13.6 s and 94.8 s, respectively. In the test on Mus musculus [2], this molecule yielded a Dose of 1 mg/kg. In the test listed under Mus musculus [4], this molecule displayed a Delta latency time of 78.5 s.
As for `C[C@@H]1C[C@@H]2CN(C(=O)c3ccc(F)cc3)CCN2C1=O` (relative stereo), the Latency time in the test filed under Mus musculus [1] is given as 24 s; in the test filed under Mus musculus [3], 104 s. Moreover, in the test on Mus musculus [2], the Dose is 0.1 mg/kg. In addition, in the test listed under Mus musculus [4], the Delta latency time turned out to be 80 s.
Molecule `CN1[C@@H]2C[C@@H](OC(=O)[C@H](CO)c3ccccc3)C[C@H]1[C@@H]1O[C@@H]12` [SCOPOLAMINE] yielded a Dose in the test with Mus musculus [5] of 1.5 mg/kg. Moreover, the Latency time in the test listed under Mus musculus [3] is 44.5 s. In the test listed under Mus musculus [4], this molecule returned a Delta latency time of 27.9 s.
